# How the values were obtained:
# GzmB [1] = target: T1, GzmB (Mus musculus, UniProt P04187); assay: In vivo GzmB activity imaging with NIR activatable probe; design: species or system C57BL/6 mice; conditions: 10 nmol by peptide, organs excised at 24 hours
# T1 sequence (P04187 21-247): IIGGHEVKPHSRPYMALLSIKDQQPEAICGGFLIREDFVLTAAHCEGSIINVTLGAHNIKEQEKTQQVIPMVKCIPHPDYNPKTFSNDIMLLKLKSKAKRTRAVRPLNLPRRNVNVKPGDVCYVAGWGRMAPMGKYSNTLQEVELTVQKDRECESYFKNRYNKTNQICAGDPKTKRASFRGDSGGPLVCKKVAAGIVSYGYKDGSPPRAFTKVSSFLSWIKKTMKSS
# [2] = system: skin allograft (BALB/c donor); assay: Skin allograft rejection under tacrolimus immunosuppression; assay type: in vivo, C57BL/6 mice; conditions: 2 mg/kg I.P.; treated PODs 7, 12 n = 6; untreated POD 7 n = 8
# Procedure, shortened: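 Allograft recipients received tacrolimus 2 mg/kg i.p. or saline daily from POD −1 to POD 7, plus doses on PODs 9 and 11. FITC-labelled nanosensors (10 nmol by peptide) were given before transplant (POD −4) and on PODs 7 and 12, followed by 90-min urine collection. Urinary FITC was bead-purified with anti-FITC, converted to percent injected dose, and expressed as fold over pre-transplant; unpaired two-sided t-test.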
# murine Granzyme B = target: T2, murine Granzyme B (Mus musculus, UniProt P04187); assay: In vitro protease cleavage assay of nanosensors with recombinant GzmB; assay type: biochemical
# T2 sequence (P04187 21-247): T1 sequence (P04187 21-247)
# Procedure, shortened: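 Candidate GzmB substrates (6–12-mer, Ile at P4, Asp at P1) were conjugated to iron-oxide nanoparticles. They were incubated with recombinant GzmB in PBS + 1% BSA at 37 °C with fluorescence monitoring. Fluorescence traces were fitted to compare initial cleavage velocities.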
# [3] = system: membrane attack complex (MAC); assay: ELISA of membrane attack complex; design: species or system human; conditions: serum samples, MicroVue CH50 Eq EIA, after 1 hour, n = 3
# Procedure, shortened: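 Human control serum was mixed with activity nanosensors, and complement was triggered with heat-aggregated gamma globulin. Fluorescence was read for 1 h, then supernatants were assayed for membrane attack complex by CH50-equivalent EIA, which is proportional to CH50 U. Data are means ± s.e.m., n = 3, compared by one-way ANOVA with Tukey post-test.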
# [4] = system: skin allograft and isograft; assay type: in vivo, C57BL/6 mice; conditions: POD 7 (peak), i.v., surface-labeled, mice with both grafts, n = 5
# GzmB [5] = target: T1, GzmB; assay: Tracking of cleaved fragments after in vivo GzmB cleavage; design: species or system C57BL/6 mice; conditions: POD 7, VT750-labelled, 10 nmol by peptides, 90 minutes post administration, tissue homogenates
# [6] = system: GzmB activity in skin allograft; assay: Urinary prediction of acute rejection in skin graft mice; assay type: in vivo, C57BL/6 mice; conditions: FITC-labelled, 10 nmol by peptides, urine collected for 90 minutes, n = 6
# Procedure, shortened: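 This was a paired design in C57BL/6 recipients of BALB/c tail-skin grafts. FITC-labelled nanosensors (10 nmol by peptide) were dosed at POD −4 and at post-transplant days, and mice voided over plates for 90 min. Urinary FITC was captured on anti-FITC magnetic beads and quantified against a free-FITC ladder. Values were volume-normalised to percent injected dose, scaled to pre-transplant mean and variance; one-way ANOVA with Dunnett post-test.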
# [7] = Clearance of residual urine fluorescence after a single injection; assay type: in vivo, mice; conditions: n = 3
# Immunogenicity study = assay type: in vivo, C57BL/6 mice; conditions: 10 nmol I.P., with or without complete Freund's adjuvant, total serum IgG, n = 3
# Procedure, shortened: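 On day 0, C57BL/6 mice received a single i.p. dose in one of five arms: free GzmB substrate peptide (10 nmol), nanosensors (10 nmol by peptide), nanosensors plus complete Freund's adjuvant, chicken ovalbumin (100 μg) plus CFA, or saline. Serum came from retro-orbital blood, was spun at 3,500 G for 5 min and stored at −80°C. Total IgG was then quantified by immunoassay.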
compound,measurement,setting,value
kGGsIEFDSGGGs{PRA}c [activatable probe],"probe activation in tissues, allograft versus isograft mice",GzmB [1],significantly increased in allograft skin but statistically equivalent in all major organs
C=CC[C@@H]1/C=C(\C)C[C@H](C)C[C@H](OC)[C@H]2O[C@@](O)(C(=O)C(=O)N3CCCC[C@H]3C(=O)O[C@H](/C(C)=C/[C@@H]3CC[C@@H](O)[C@H](OC)C3)[C@H](C)[C@@H](O)CC1=O)[C@H](C)C[C@@H]2OC [Tacrolimus],nanosensor urine signals of treated versus untreated allograft mice,[2],blunted compared to untreated mice
AIEFD|SG,initial cleavage velocity by recombinant GzmB,"murine Granzyme B; library of 13 candidate substrates conjugated to IONPs, n = 4",highest initial cleavage velocity
(FITC)AIEFDSGc [activity nanosensors],activation (fluorescence) in samples that contained recombinant GzmB,"murine Granzyme B; saline, plasma or serum samples spiked with GzmB, 6 nM by NP, 300 nM by peptide, 37 °C, 60 minutes",markedly activated
same,MAC formation (complement activation by a foreign surface),[3],no elevation in MAC formation
same,signal increase in skin allograft over skin isograft,[4],4 fold
same,"fluorescence in kidneys, allograft compared to isograft mice",GzmB [5],3 fold
same,post-graft urine signals from allograft recipients versus pre-graft baseline,[6],significantly elevated as early as POD 5
same,time to full clearance of residual urinary fluorescence,[7],≤ 2 days
same,induction of neutralizing antibodies,Immunogenicity study,do not induce neutralizing antibodies
